Test results as given in ChEMBL document CHEMBL1142519, “Synthesis and antiprotozoal activity of cationic 2-phenylbenzofurans” (J Med Chem, 2008).
Calls of active or inactive are those of the source. No cut-off for these calls is given here.

Tests used:
[1] = tested on: Trypanosoma brucei rhodesiense; assay: Antitrypanosomal activity against Trypanosoma brucei rhodesiense STIB 900 infected acute mouse model assessed as survival time at 1 mg/kg, ip administered daily for 4 days; assay type: functional; conditions: route intraperitoneal
Summary of the method: (§1)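 STIB900 acute mouse model of T. b. rhodesiense infection, with intraperitoneal dosing. Read-out is the average days of survival of treated mice. Cures are counted as mice that survive and stay parasite-free for 60 days.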

[2] = tested on: Trypanosoma brucei rhodesiense; assay: Antitrypanosomal activity against Trypanosoma brucei rhodesiense STIB 900 infected acute mouse model assessed as survival time at 5 mg/kg, ip administered daily for 4 days; assay type: functional; conditions: route intraperitoneal; summary of the method: as §1
[3] = tested on: Plasmodium falciparum; assay: Antiplasmodial activity against chloroquine-resistant Plasmodium falciparum K1; assay type: functional, organism-based
Summary of the method: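 In vitro IC50 against chloroquine-resistant P. falciparum K1, reported as the average of duplicate determinations.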

[4] = Selectivity index, ratio of IC50 for rat L6 cells to IC50 for Leishmania donovani MHOM/SD/62/1S-CL2D; assay type: toxicity, cell-based; conditions: read-out: Ratio IC50
Summary of the method: (§2)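 Ratio of the L6 rat myoblast cytotoxicity IC50 to the IC50 against the parasite named in the line. Each IC50 is the average of duplicate determinations.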

[5] = tested on: Trypanosoma brucei rhodesiense; assay: Antitrypanosomal activity against Trypanosoma brucei rhodesiense STIB 900 infected acute mouse model assessed as cured mouse at 5 mg/kg, ip daily for 4 days; assay type: functional, organism-based; set-up: dose 5 mg/kg
Summary of the method: (§3)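 STIB900 acute mouse model of trypanosomiasis with intraperitoneal dosing. The regimens were daily for 4 days at 20, 5 or 1 mg/kg, or a single 10 mg/kg dose. A cure is a mouse that survives and is parasite-free for 60 days. Average days of survival are also recorded.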

[6] = tested on: Trypanosoma brucei rhodesiense; assay: Antitrypanosomal activity against Trypanosoma brucei rhodesiense STIB 900 infected acute mouse model assessed as cured mouse at 1 mg/kg, ip daily for 4 days; assay type: functional, organism-based; set-up: dose 1 mg/kg; summary of the method: as §3
[7] = tested on: L6; assay: Cytotoxicity against rat L6 cells; assay type: cell-based
Summary of the method: (§4)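 IC50 values in µM, each the average of duplicate determinations. Parasites were T. b. rhodesiense STIB900 and axenic amastigotes of L. donovani MHOM/SD/62/1S-CL2D. Cytotoxicity was run on rat L6 myoblast cells.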

[8] = tested on: Trypanosoma brucei rhodesiense; assay: Antitrypanosomal activity against Trypanosoma brucei rhodesiense STIB 900 bloodstream trypomastigotes; assay type: functional, organism-based; summary of the method: as §4
[9] = tested on: Trypanosoma brucei rhodesiense; assay: Antitrypanosomal activity against Trypanosoma brucei rhodesiense STIB 900 infected acute mouse model assessed as survival time at 10 mg/kg, ip; assay type: functional; conditions: route intraperitoneal; summary of the method: as §1
[10] = tested on: Leishmania donovani; assay: Antileishmanial activity against Leishmania donovani MHOM/SD/62/1S-CL2D axenic amastigotes; assay type: functional, organism-based; summary of the method: as §4
[11] = Selectivity index, ratio of IC50 for rat L6 cells to IC50 for Trypanosoma brucei rhodesiense STIB 900; assay type: toxicity, cell-based; conditions: read-out: Ratio IC50; summary of the method: as §2
[12] = Selectivity index, ratio of IC50 for rat L6 cells to IC50 for chloroquine-resistant Plasmodium falciparum K1; assay type: toxicity, cell-based; conditions: read-out: Ratio IC50; summary of the method: as §2
[13] = tested on: Trypanosoma brucei rhodesiense; assay: Antitrypanosomal activity against Trypanosoma brucei rhodesiense STIB 900 infected acute mouse model assessed as survival time at 8 mg/kg, ip administered daily for 4 days; assay type: functional; conditions: route intraperitoneal
[14] = tested on: Trypanosoma brucei rhodesiense; assay: Antitrypanosomal activity against Trypanosoma brucei rhodesiense STIB 900 infected acute mouse model assessed as cured mouse at 8 mg/kg, ip daily for 4 days; assay type: functional, organism-based; set-up: dose 8 mg/kg
[15] = tested on: Trypanosoma brucei rhodesiense; assay: Antitrypanosomal activity against Trypanosoma brucei rhodesiense STIB 900 infected acute mouse model assessed as cured mouse at 2 mg/kg, ip daily for 4 days; assay type: functional, organism-based; set-up: dose 2 mg/kg
[16] = tested on: Trypanosoma brucei rhodesiense; assay: Antitrypanosomal activity against Trypanosoma brucei rhodesiense STIB 900 infected acute mouse model assessed as survival time at 2 mg/kg, ip administered daily for 4 days; assay type: functional; conditions: route intraperitoneal
[17] = tested on: Trypanosoma brucei rhodesiense; assay: Antitrypanosomal activity against Trypanosoma brucei rhodesiense STIB 900 infected acute mouse model assessed as cured mouse at 10 mg/kg, ip; assay type: functional, organism-based; set-up: dose 10 mg/kg; summary of the method: as §3
[18] = tested on: Trypanosoma brucei rhodesiense; assay: Antitrypanosomal activity against Trypanosoma brucei rhodesiense STIB 900 infected acute mouse model assessed as survival time at 20 mg/kg, ip administered daily for 4 days; assay type: functional; conditions: route intraperitoneal; summary of the method: as §1
[19] = tested on: Trypanosoma brucei rhodesiense; assay: Antitrypanosomal activity against Trypanosoma brucei rhodesiense STIB 900 infected acute mouse model assessed as cured mouse at 20 mg/kg, ip daily for 4 days; assay type: functional, organism-based; set-up: dose 20 mg/kg; summary of the method: as §3

| SMILES | Survival [1] | Survival [2] | IC50 [3] | selectivity ratio [4] | Activity [5] | Activity [6] | IC50 [7] | IC50 [8] | Survival [9] | IC50 [10] | selectivity ratio [11] | selectivity ratio [12] | Survival [13] | Activity [14] | Activity [15] | Survival [16] | Activity [17] | Survival [18] | Activity [19] |
| --- | --- | --- | --- | --- | --- | --- | --- | --- | --- | --- | --- | --- | --- | --- | --- | --- | --- | --- | --- |
| COc1cc(C(=N)N)cc2cc(-c3ccc(C(=N)N)cc3)oc12 | 27.3 days | >60 days | 6 nM | 10 | Active | inactive | 30700 nM | 6 nM | >44 days | 3000 nM | 5120 | 5120 | – | – | – | – | – | – | – |
| Nc1nc(N)nc(Nc2ccc([As]3SCC(CO)S3)cc2)n1 (centres undefined) [MELARSOPROL] | >51.5 days | – | – | – | – | Active | – | – | – | – | – | – | >60 days | Active | Active | >60 days | – | – | – |
| N=C(N)c1ccc(-c2cc3cc(C(=N)N)cc(O)c3o2)cc1 | >30.8 days | >60 days | 47 nM | 35 | Active | – | 184000 nM | 3 nM | >43 days | 5300 nM | 61300 | 3920 | – | – | – | – | – | – | – |
| N=C(N)c1ccc(-c2cc3cc(C(=N)N)ccc3o2)c(O)c1 | 34.8 days | >54.5 days | 4 nM | 19 | – | inactive | 33300 nM | 2 nM | >55.3 days | 1800 nM | 16600 | 8320 | – | – | – | – | – | – | – |
| CC(C)NC(=N)c1ccc(-c2cc3cc(C(=N)NC(C)C)cc(O)c3o2)c(O)c1 | 26.3 days | >60 days | 310 nM | > 4 | Active | inactive | > 179000 nM | 23 nM | >50.7 days | 46000 nM | > 7780 | > 577 | – | – | – | – | – | – | – |
| CC(C)NC(=N)c1ccc(-c2cc3ccc(C(=N)NC(C)C)cc3o2)c(O)c1 | >46.5 days | >55.5 days | 597 nM | > 5 | – | – | > 183000 nM | 9 nM | >51.8 days | 39000 nM | > 20300 | > 307 | – | – | – | – | – | – | – |
| N=C(N)c1ccc(-c2cc3cc(C(=N)N)cc(O)c3o2)c(O)c1 | >33.5 days | >56.8 days | 61 nM | 0.2 | – | – | 2100 nM | 18 nM | >49.5 days | 14000 nM | 117 | 34 | – | – | – | – | – | – | – |
| CC(C)NC(=N)c1ccc(-c2cc3cc(C(=N)NC(C)C)ccc3o2)cc1 | 15.3 days | >53 days | 73 nM | > 125 | – | inactive | > 198000 nM | 125 nM | – | 1600 nM | > 1580 | > 2710 | – | – | – | – | inactive | – | – |
| N=C(N)c1ccc(O)c(-c2cc3cc(C(=N)N)ccc3o2)c1 | 26 days | >60 days | 793 nM | > 11 | Active | inactive | > 217000 nM | 5 nM | >51.5 days | 20000 nM | > 43400 | > 274 | – | – | – | – | – | – | – |
| Oc1cc(C2=NCCN2)cc2cc(-c3ccc(C4=NCCN4)cc3)oc12 | >39 days | >49.8 days | 22 nM | > 27 | – | – | > 203000 nM | 4 nM | >51.3 days | 7400 nM | > 50800 | > 9230 | – | – | – | – | – | – | – |
| CC(C)NC(=N)c1ccc(-c2cc3cc(C(=N)NC(C)C)ccc3o2)c(O)c1 | 18.5 days | >50.5 days | 28 nM | > 101 | – | inactive | > 183000 nM | 21 nM | 26.8 days | 1800 nM | > 8710 | > 6540 | – | – | – | – | inactive | – | – |
| N=C(N)c1ccc(-c2cc3ccc(C(=N)N)cc3o2)cc1 | 26.5 days | >60 days | 3 nM | 0.3 | Active | inactive | 800 nM | 7 nM | >39.5 days | 3100 nM | 114 | 267 | – | – | – | – | – | – | – |
| CC(C)NC(=N)c1ccc(-c2cc3cc(C(=N)NC(C)C)cc(O)c3o2)cc1 | >19.8 days | >60 days | 56 nM | > 9 | Active | inactive | > 185000 nM | 28 nM | >36.3 days | 20000 nM | > 6610 | > 3300 | – | – | – | – | – | – | – |
| COc1cc(C2=NCCN2)cc2cc(-c3ccc(C4=NCCN4)cc3)oc12 | – | – | 32 nM | 5 | – | – | 19900 nM | 124 nM | – | 4500 nM | 160 | 622 | – | – | – | – | – | 11.5 days | inactive |
| Oc1cc(C2=NCCN2)ccc1-c1cc2cc(C3=NCCN3)ccc2o1 | 20 days | >60 days | 6 nM | 26 | – | inactive | 150000 nM | 8 nM | 23.5 days | 5800 nM | 18800 | 25000 | – | – | – | – | inactive | – | – |
| COc1cc(C(=N)NC(C)C)ccc1-c1cc2cc(C(=N)NC(C)C)ccc2o1 | – | >39 days | 20 nM | 67 | inactive | – | 98100 nM | 74 nM | – | 1500 nM | 1330 | 4900 | – | – | – | – | – | – | – |
| N=C(N)c1ccc(-c2cc3ccc(C(=N)N)cc3[nH]2)cc1 [DAPI] | – | >40.8 days | 3 nM | – | inactive | – | 860 nM | 17 nM | – | – | 51 | 287 | – | – | – | – | – | >60 days | Active |
| COc1ccc(C2=NCCN2)cc1-c1cc2ccc(C3=NCCN3)cc2o1 | – | 25 days | 74 nM | 0.3 | inactive | – | 11100 nM | 17 nM | – | 34000 nM | 653 | 150 | – | – | – | – | – | – | – |
